Sampled rows, rich in hits. Any-hit rate of the full collection: about 2.9%.
IMP-1 inh-1 – blocks Pseudomonas aeruginosa IMP-1 metallo-beta-lactamase | inhibition, % at 5.6 µM | hit rate 0.45% among 290,000 | purified IMP-1, nitrocefin hydrolysis, epi-absorbance fluorescence;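 active = inhibition above the mean plus 3 SD of all compounds in the same screening run, cut at about 4.5% in these data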;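 also: 0% = IMP-1 with DMSO and 100% = DMSO wells lacking enzyme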
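assay system = purified recombinant IMP-1 metallo-beta-lactamase enzyme | schedule = 15 min preincubation plus 25 min reaction at 25 °C | signal = Epi-absorbance fluorescence, 480 nm excitation, 530 nm emission | read-out basis = percent inhibition from optical density relative to buffer-blank wells | controls = IMP-1 with DMSO as 0%, enzyme-free DMSO as 100%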
PolyA inh – yeast polyadenylation inhibition. S. cerevisiae SKY197-pL101 polyadenylation reporter, beta-gal luminescence; efflux-impaired pdr1/pdr3 knockout yeast; score 100 = 6 SD above DMSO. activity score, % at 12 µM. hit rate 0.02% among 300,000. AID 1875;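 active = lowest replicate activity score at least 50, where 100 means six control SD above control mean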;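 also: yeast exposed to compound for 9 h at 30 °C; higher score means more reporter readthrough which indicates perturbed polyadenylation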
Mot1-301 SUMO – SUMOylation pathway inhibition by Mot1-301 growth rescue; hit rate 1% among 320,000; growth rescue, % at 18.8 µM; S. cerevisiae Mot1-301 growth rescue, ATP luminescence, 38.5C; percent above DMSO median, 100 means doubled;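 active = every valid replicate shows activation above 250% relative to neutral control wells; inactive = the rest, any valid replicate at or below 250%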;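 also: OY570 slx delta 5 strain wells were the positive control but not used for scaling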
NALP1 inh – inhibitors of NALP1 inflammasome in yeast. S. cerevisiae NALP1/ASC/caspase-1 growth, X-gal OD620, 72 h. inhibition, % at 10 µM. hit rate 0.61% among 280,000; in the data active = inhibition mostly above about 24%, no sharp cut-off; inactive = mostly below about 32%
VIM-2 inh – inhibitors of Pseudomonas aeruginosa VIM-2 metallo-beta-lactamase; AID 1527; inhibition, % at 5.6 µM; purified VIM-2, nitrocefin hydrolysis, epi-absorbance fluorescence; hit rate 0.89% among 290,000;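 active = inhibition above the mean of all tested compounds plus 3 SD, cutoff set per screening run, cut at about 7.5% in these data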;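 also: red hydrolysis product quenches plate fluorescence so inhibitors raise well fluorescence; 0% = enzyme with DMSO and 100% = DMSO without enzyme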
NLRP3 yeast inh – inhibitors of NALP3 inflammasome in yeast. Yeast reconstituted NLRP3/ASC/caspase-1, beta-gal luminescence, 24 h. AID 2825. inhibition, % at 10 µM. hit rate 0.39% among 330,000;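 active = inhibition of 50% or more; inactive = inhibition below 50%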;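 also: plate controls were induced DMSO wells for no effect and uninduced yeast grown without galactose for full effect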
IMP-1 inh-2 – selectivity counter-screen for VIM-2 inhibitors: IMP-1 metallo-beta-lactamase inhibitors; shares compounds with VIM-2 inh; purified IMP-1, nitrocefin hydrolysis, epi-absorbance fluorescence; inhibition, % at 5.6 µM; 1,300 tested, under 10 active; call rule not given here;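 also: 0% = enzyme with vehicle and 100% = vehicle without enzyme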
VIM-2 FRET ctr – counter-screen for VIM-2 inhibitors: epi-absorbance artifacts via FRET | shares compounds with VIM-2 inh | purified VIM-2, CCF2 FRET substrate hydrolysis | inhibition, % at 5.6 µM | hit rate 23% among 1,300 | AID 1857;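 active = inhibition above the mean of all tested compounds plus 3 SD, cut at about 19% in these data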;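 also: 0% = VIM-2 plus DMSO and 100% = no enzyme wells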
TEM-1 counter – selectivity counter-screen for VIM-2 inhibitors: E. coli TEM-1 inhibitors. shares compounds with VIM-2 inh. Purified TEM-1, nitrocefin hydrolysis, epi-absorbance fluorescence. inhibition, % at 5.6 µM. hit rate 3% among 1,300. AID 1866;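 active = inhibition above that campaign's mean inhibition plus 3 SD, cut at about 0.46% in these data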;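 also: 0% = TEM-1 with DMSO and 100% = TEM-1 with 100 µM potassium clavulanate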
Target sequence (P62593 whole entry, looked up): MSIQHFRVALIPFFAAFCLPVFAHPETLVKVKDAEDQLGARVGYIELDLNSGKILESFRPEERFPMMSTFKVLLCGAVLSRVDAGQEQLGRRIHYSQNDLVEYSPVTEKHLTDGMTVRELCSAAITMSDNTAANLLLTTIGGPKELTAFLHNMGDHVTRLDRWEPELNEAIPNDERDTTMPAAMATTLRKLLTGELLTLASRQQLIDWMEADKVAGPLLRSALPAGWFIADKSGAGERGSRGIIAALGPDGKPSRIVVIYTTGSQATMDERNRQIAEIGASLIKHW
VIM-2 inh conf – confirmation of P. aeruginosa VIM-2 metallo-beta-lactamase inhibitors; shares compounds with VIM-2 inh; purified VIM-2, nitrocefin hydrolysis, epi-absorbance; inhibition, % at 5.6 µM; hit rate 96% among 1,300;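 active = inhibition of the VIM-2 beta-lactamase enzyme above about 11% from the earlier first-round screen, limit read from the data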;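 also: 0% = VIM-2 with DMSO and 100% = buffer wells without enzyme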
* hit, by the source's call; · = no result shown.

SMILES	IMP-1 inh-1	PolyA inh	Mot1-301 SUMO	NALP1 inh	VIM-2 inh	NLRP3 yeast inh	IMP-1 inh-2	VIM-2 FRET ctr	TEM-1 counter	VIM-2 inh conf
CN(CC(=O)O/N=C(\N)c1ccccn1)S(=O)(=O)c1ccc(Br)cc1	-3	1	164	·	-2	20	·	·	·	·
CCN1CCN(c2ccc(N=Cc3ccc(O)cc3O)cc2)CC1	-5	1	·	15	27*	8	-7	-3	-10	45*
COc1ccc(C(=O)NNC(=S)NC(=O)c2ccc(OC)cc2)cc1	1	1	-18	2	-1	45	·	·	·	·
O=C(O)C1Sc2[nH]c(=O)sc2C2c3cc(Cl)ccc3OC(=O)C12 (stereo unspecified)	-2	11	3	-2	14*	4	-1	41*	-8	29*
CCCCn1c(-c2ccco2)n[nH]c1=S	-4	4	·	13	42*	1	-3	72*	-7	53*
Cc1nnc2ccc(-c3cccc(NC(=O)c4ccco4)c3)nn12	-1	-9	-27	5	15*	2	-2	1	-8	25*
Cc1cc(C)c(S(=O)(=O)c2ccccc2)c(=O)[nH]1	0	23	243	4	-3	13	·	·	·	·
CCCCN(CC)CCNC(=O)c1cn(C)c(=O)c2c1c1ccccc1n2C	-5	-13	42	12	6	10	·	·	·	·
CC(=NCCCn1ccnc1)c1c(C)[nH]n(-c2ccc([N+](=O)[O-])cc2)c1=O	-2	19	-6	5	13*	31	-2	-16	-3	34*
CC(Oc1ccc2c(c1)oc(=O)c1ccccc12)C(=O)NCCN1CCOCC1 (stereo unspecified)	3	11	10	6	14*	0	-3	-1	-7	23*
O=C(c1ccc(Br)o1)N1N=C(c2ccc(Cl)cc2)CC1c1ccco1 (stereo unspecified)	-2	3	299	-7	12*	10	-2	30*	-2	19*
COc1ccc2c(c1)c(=O)oc1cc3oc(C)c(C)c3cc12	0	·	·	-5	-5	·	·	·	·	·
COc1cnc(-c2ccccn2)nc1Oc1ccc(F)cc1F	-5	-28	22	18	18*	22	-5	-30	-4	29*
COc1ccc(-c2cnc3c(-c4ccc(F)cc4)cnn3c2N)cc1	-4	8	-20	3	-4	12	·	·	·	·
CCc1ccc(NC(=O)C2CC=CCC2C(=O)O)cc1 (stereo unspecified)	-1	-3	-9	-7	-1	-16	·	·	·	·
CC(O)CNc1ccc(-c2nn(C)c(=O)c3ccccc23)cc1[N+](=O)[O-] (stereo unspecified)	-2	-2	9	16	19*	4	-3	-1	-6	39*
Cc1cc(NCCCCO)n2c(nc3ccccc32)c1C#N	-2	-6	-15	14	19*	6	-3	-10	-7	40*
O=C(O)C(NC(=O)c1ccccc1)=C(Cl)Cl	-4	9	-17	·	23*	4	-3	44*	-5	25*
CN1CCN(C(=O)/C(=C/c2cccs2)NC(=O)c2cccs2)CC1	-4	23	8	20	17*	-1	-3	-2	-7	2
O=c1c2ccccc2nnn1Cc1nnc(-c2ccccc2Br)o1	-2	7	3	24	17*	16	-2	21*	-3	13*
O=C1C(=O)N(Cc2cccnc2)C(c2ccccn2)/C1=C(/O)c1ccc(F)cc1 (stereo unspecified)	-3	10	-9	10	52*	1	-2	76*	-6	69*
CC(C)C[C@H](NC(=O)c1nc[nH]c1C(=O)NCc1ccc(CNC(=O)OC(C)(C)C)cc1)C(=O)OCc1ccccc1	-4	2	-21	12	-5	17	·	·	·	·
CCCCn1c(-c2ccoc2C)n[nH]c1=S	-4	-2	124	-3	16*	17	-2	45*	-2	30*
CCN1CCN(c2cc(N3CCN(C(=O)c4ccco4)CC3)c3c4c(onc24)-c2ccccc2C3=O)CC1	1	-10	-30	8	23*	21	-2	-13	-10	21*
CCOC(=O)c1cnc2ccc(OCC)cc2c1NCCCN1CCOCC1	-4	10	-5	24	32*	15	-3	-3	-6	45*
SMILES	IMP-1 inh-1	PolyA inh	Mot1-301 SUMO	NALP1 inh	VIM-2 inh	NLRP3 yeast inh	IMP-1 inh-2	VIM-2 FRET ctr	TEM-1 counter	VIM-2 inh conf
CSS(=O)(=O)c1cccc2cccnc12	-2	1	-27	20	38*	6	-2	-30	-5	43*
O=c1[nH]c(C2CCN(S(=O)(=O)/C=C/c3ccccc3)CC2)nc2c1nnn2Cc1ccccc1	-2	-13	-3	8	-2	15	·	·	·	·
CC(C)Oc1ccccc1NC(=O)CSc1nccn1C	0	0	-6	0	1	11	·	·	·	·
Cc1cc2nsnc2c(S(=O)(=O)N2CCN(C)CC2)c1C	-2	1	-13	2	-2	35	·	·	·	·
Cc1ccc2c(c1)c(N=NC(N)=O)c(O)n2C	1	2	-9	14	13*	9	-3	-3	-4	19*
O=C(O)C1CCN(c2ccc(S(=O)(=O)N3CCC(C(=O)O)CC3)cc2[N+](=O)[O-])CC1	1	4	-13	10	2	-2	·	·	·	·
Cc1ccccc1-n1c(-c2ccco2)n[nH]c1=S	-2	-9	-7	25	14*	9	-2	45*	-3	31*
CC(Oc1cc2oc(=O)c3c(c2cc1Cl)CCCC3)C(=O)NCCN1CCOCC1 (stereo unspecified)	1	-1	0	24	13*	5	-4	-3	-5	15*
COc1ccc(Cc2nc3ccc(C(=O)NCc4ncc(C)[nH]4)cc3o2)cc1OC	-2	16	-18	27	38*	6	-3	-12	-6	50*
CC(C(=O)N1CCN(C(=O)c2ccco2)CC1)N1C(=O)NC2(CCCCC2C)C1=O (stereo unspecified)	·	·	-17	·	·	16	·	·	·	·
CN(CC(=O)Nc1ccccc1Br)C(=O)C(Cc1ccccc1)NC(=O)c1ccccc1 (stereo unspecified)	-1	12	-5	-1	0	-8	·	·	·	·
Cc1cc(=O)oc2c3c(cc(OCC(=O)NCCN4CCOCC4)c12)OC(C)(C)CC3	-1	13	5	11	-1	21	·	·	·	·

Screening results (PubChem)
